Active and inactive are the calls of the source. No cut-off for these calls is given here.
Target: T1, NAD-dependent protein deacetylase sirtuin-2 (Homo sapiens, UniProt Q8IXJ6)
T1 sequence (Q8IXJ6 whole entry): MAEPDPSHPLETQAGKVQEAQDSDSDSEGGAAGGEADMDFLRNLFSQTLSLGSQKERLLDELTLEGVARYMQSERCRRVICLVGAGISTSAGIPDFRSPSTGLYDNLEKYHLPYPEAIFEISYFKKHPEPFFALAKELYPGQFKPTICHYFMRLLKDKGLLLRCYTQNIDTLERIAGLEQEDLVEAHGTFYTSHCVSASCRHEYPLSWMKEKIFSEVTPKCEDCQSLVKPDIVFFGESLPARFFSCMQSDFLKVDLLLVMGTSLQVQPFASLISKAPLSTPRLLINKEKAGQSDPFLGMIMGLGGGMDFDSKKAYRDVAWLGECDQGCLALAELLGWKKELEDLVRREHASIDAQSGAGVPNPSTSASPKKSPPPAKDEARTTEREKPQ
Assay: Inhibition of human C-terminal His-tagged SIRT2 (50 to 356 residues) expressed in Escherichia coli using Ac-Gln-Pro-Lys-Lys(pro)-AMC (oxo-11) as substrate by fluorescence assay
Details: not given

| Structure (SMILES) | IC50 [nM] |
| --- | --- |
| CCCC(=S)NCCCC[C@H](NC(=O)OCc1ccccc1)C(=O)N[C@@H](Cc1c[nH]c2ccccc12)C(=O)NC(C)C | 440 |

Target: T2, NAD-dependent protein deacetylase sirtuin-1 (Homo sapiens) (UniProt Q96EB6)
T2 sequence (whole entry): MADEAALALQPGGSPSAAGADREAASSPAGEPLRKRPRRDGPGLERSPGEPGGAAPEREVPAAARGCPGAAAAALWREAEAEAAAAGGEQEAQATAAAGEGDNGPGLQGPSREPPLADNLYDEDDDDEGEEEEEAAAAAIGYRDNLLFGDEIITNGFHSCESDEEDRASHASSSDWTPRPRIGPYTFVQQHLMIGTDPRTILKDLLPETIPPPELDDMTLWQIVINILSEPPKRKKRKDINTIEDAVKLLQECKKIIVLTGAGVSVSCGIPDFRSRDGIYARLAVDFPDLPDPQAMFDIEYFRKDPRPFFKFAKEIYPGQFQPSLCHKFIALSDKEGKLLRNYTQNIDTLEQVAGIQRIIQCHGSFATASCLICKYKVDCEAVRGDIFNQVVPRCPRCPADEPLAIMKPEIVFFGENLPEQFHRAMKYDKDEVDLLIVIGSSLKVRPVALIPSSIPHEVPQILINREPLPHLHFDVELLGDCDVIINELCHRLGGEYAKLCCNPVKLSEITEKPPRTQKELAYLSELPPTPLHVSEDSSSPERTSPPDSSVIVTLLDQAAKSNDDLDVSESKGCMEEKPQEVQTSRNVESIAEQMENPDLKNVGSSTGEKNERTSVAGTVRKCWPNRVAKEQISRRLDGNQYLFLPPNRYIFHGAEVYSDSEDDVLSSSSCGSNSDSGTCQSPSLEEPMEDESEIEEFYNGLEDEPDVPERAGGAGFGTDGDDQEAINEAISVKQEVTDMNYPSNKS
Assay: Inhibition of human recombinant N-terminal GST-tagged SIRT1 (193 to 741 residues) deacetylation activity in presence of substrate and NAD+ at 15 uM after 60 mins by reversed-phase UPLC-MS analysis relative to control
Details: not given

| Structure (SMILES) | inhibition |
| --- | --- |
| CCCC(=S)NCCCC[C@H](NC(=O)OCc1ccccc1)C(=O)N[C@@H](Cc1c[nH]c2ccccc12)C(=O)NC(C)C | inactive |

Target: T3, NAD-dependent protein deacetylase sirtuin-1 (Homo sapiens, UniProt Q96EB6)
T3 sequence (Q96EB6 whole entry): T2 sequence (whole entry)
Assay: Inhibition of human recombinant N-terminal GST-tagged SIRT1 (193 to 741 residues) expressed in Escherichia coli using Ac-Gln-Pro-Lys-Lys(Ac)-AMC (oxo-10) as substrate by fluorescence assay
Details: not given

| Structure (SMILES) | IC50 [nM] |
| --- | --- |
| CCNC(=S)NCCCC[C@H](NC(=O)OCc1ccccc1)C(=O)N[C@@H](Cc1c[nH]c2ccccc12)C(=O)NC(C)C | 1900 |
| CC(C)NC(=O)[C@H](Cc1c[nH]c2ccccc12)NC(=O)[C@H](CCCCNC(N)=S)NC(=O)OCc1ccccc1 | 980 |
| CCCC(=S)NCCCC[C@H](NC(=O)OCc1ccccc1)C(=O)N[C@@H](Cc1c[nH]c2ccccc12)C(=O)NC(C)C | 540 |

Target: T2, NAD-dependent protein deacetylase sirtuin-1 (Homo sapiens)
Assay: Inhibition of human recombinant N-terminal GST-tagged SIRT1 (193 to 741 residues) expressed in Escherichia coli using Ac-Gln-Pro-Lys-Lys(Ac)-AMC (oxo-10) as substrate at 100 uM by fluorescence assay relative to control
Details: not given

| Structure (SMILES) | inhibition [%] |
| --- | --- |
| CC(C)NC(=O)[C@H](Cc1c[nH]c2ccccc12)NC(=O)[C@H](CCCCNC(=O)C(F)F)NC(=O)OCc1ccccc1 | 29 |

Tested on: not listed separately
Assay: Metabolic stability of compound in human serum assessed as half life incubated for >10 mins measured after 90 mins by HPLC analysis
Format: ADME, cell-free
Details: not given

| Structure (SMILES) | half-life [h] |
| --- | --- |
| CCNC(=S)NCCCC[C@H](NC(=O)OCc1ccccc1)C(=O)N[C@@H](Cc1c[nH]c2ccccc12)C(=O)NC(C)C | < 1 |
| CC(C)NC(=O)[C@H](Cc1c[nH]c2ccccc12)NC(=O)[C@H](CCCCNC(N)=S)NC(=O)OCc1ccccc1 | > 7 |

Target: T2, NAD-dependent protein deacetylase sirtuin-1 (Homo sapiens)
Assay: Inhibition of human N-terminal GST-tagged SIRT1 (193 to 741 residues) expressed in Escherichia coli preincubated with NAD+ for 30 mins using Ac-Gln-Pro-Lys-Lys(Ac)-AMC (oxo-10) as substrate at 1 to 100 uM measured after 90 mins by fluorescence assay
Details: dose microM 1-100, time 120.0 min
Procedure, shortened: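 Recombinant SIRT1 (100 nM) preincubated 30 min with compound, either with or without NAD+ (500 μM), before the fluorogenic deacetylation read-out. Single-dose %-inhibition. Two independent experiments in duplicate, standard deviation.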

| Structure (SMILES) | inhibition |
| --- | --- |
| CCNC(=S)NCCCC[C@H](NC(=O)OCc1ccccc1)C(=O)N[C@@H](Cc1c[nH]c2ccccc12)C(=O)NC(C)C | Active |
| CC(C)NC(=O)[C@H](Cc1c[nH]c2ccccc12)NC(=O)[C@H](CCCCNC(=O)C(F)F)NC(=O)OCc1ccccc1 | inactive |
| CC(C)NC(=O)[C@H](Cc1c[nH]c2ccccc12)NC(=O)[C@H](CCCCNC(N)=S)NC(=O)OCc1ccccc1 | Active |
| CCCC(=S)NCCCC[C@H](NC(=O)OCc1ccccc1)C(=O)N[C@@H](Cc1c[nH]c2ccccc12)C(=O)NC(C)C | Active |

Target: T4, NAD-dependent protein deacetylase sirtuin-3, mitochondrial (Homo sapiens) (UniProt Q9NTG7)
T4 sequence (whole entry): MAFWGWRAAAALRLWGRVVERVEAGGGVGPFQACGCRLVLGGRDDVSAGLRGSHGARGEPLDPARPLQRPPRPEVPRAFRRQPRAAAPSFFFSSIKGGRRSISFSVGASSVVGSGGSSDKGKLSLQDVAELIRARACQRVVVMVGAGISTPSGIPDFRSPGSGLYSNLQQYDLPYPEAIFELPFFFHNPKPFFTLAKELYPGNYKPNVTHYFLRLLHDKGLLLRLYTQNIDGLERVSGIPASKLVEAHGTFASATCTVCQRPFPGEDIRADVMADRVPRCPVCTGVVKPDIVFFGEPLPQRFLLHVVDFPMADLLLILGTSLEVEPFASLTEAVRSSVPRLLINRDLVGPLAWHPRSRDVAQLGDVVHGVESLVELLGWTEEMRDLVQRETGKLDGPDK
Assay: Inhibition of human N-terminal GST-tagged SIRT3 (102 to 399 residues) expressed in Escherichia coli using Ac-Gln-Pro-Lys-Lys(but)-AMC (oxo-12) as substrate at 100 uM by fluorescence assay relative to control
Details: not given

| Structure (SMILES) | inhibition [%] |
| --- | --- |
| CC(C)NC(=O)[C@H](Cc1c[nH]c2ccccc12)NC(=O)[C@H](CCCCNC(=O)C(F)F)NC(=O)OCc1ccccc1 | 9 |
| CCCC(=S)NCCCC[C@H](NC(=O)OCc1ccccc1)C(=O)N[C@@H](Cc1c[nH]c2ccccc12)C(=O)NC(C)C | 10 |

Target: T5, NAD-dependent protein deacetylase sirtuin-2 (Homo sapiens) (UniProt Q8IXJ6)
T5 sequence (whole entry): T1 sequence (Q8IXJ6 whole entry)
Assay: Inhibition of human C-terminal His-tagged SIRT2 (50 to 356 residues) expressed in Escherichia coli using Ac-Gln-Pro-Lys-Lys(pro)-AMC (oxo-11) as substrate at 10 uM by fluorescence assay relative to control
Details: not given

| Structure (SMILES) | inhibition [%] |
| --- | --- |
| CCNC(=S)NCCCC[C@H](NC(=O)OCc1ccccc1)C(=O)N[C@@H](Cc1c[nH]c2ccccc12)C(=O)NC(C)C | 71 |
| CC(C)NC(=O)[C@H](Cc1c[nH]c2ccccc12)NC(=O)[C@H](CCCCNC(N)=S)NC(=O)OCc1ccccc1 | 28 |

Target: T4, NAD-dependent protein deacetylase sirtuin-3, mitochondrial (Homo sapiens)
Assay: Inhibition of human N-terminal GST-tagged SIRT3 (102 to 399 residues) expressed in Escherichia coli using Ac-Gln-Pro-Lys-Lys(but)-AMC (oxo-12) as substrate at 10 uM by fluorescence assay relative to control
Details: not given

| Structure (SMILES) | inhibition [%] |
| --- | --- |
| CCNC(=S)NCCCC[C@H](NC(=O)OCc1ccccc1)C(=O)N[C@@H](Cc1c[nH]c2ccccc12)C(=O)NC(C)C | 2 |
| CC(C)NC(=O)[C@H](Cc1c[nH]c2ccccc12)NC(=O)[C@H](CCCCNC(N)=S)NC(=O)OCc1ccccc1 | 2 |

Tested on: not listed separately
Assay: Metabolic stability of compound in human serum assessed as drug degradation incubated for >10 mins measured after 90 mins by HPLC analysis
Format: ADME, cell-free
Details: 1.5 h

| Structure (SMILES) | Activity |
| --- | --- |
| CCNC(=S)NCCCC[C@H](NC(=O)OCc1ccccc1)C(=O)N[C@@H](Cc1c[nH]c2ccccc12)C(=O)NC(C)C | Not Active |

Target: T4, NAD-dependent protein deacetylase sirtuin-3, mitochondrial (Homo sapiens)
Assay: Inhibition of human recombinant N-terminal GST-tagged SIRT3 (102 to 399 residues) deacetylation activity in presence of substrate and NAD+ at 15 uM after 60 mins measured by reversed-phase UPLC-MS analysis relative to control
Details: not given

| Structure (SMILES) | inhibition |
| --- | --- |
| CCCC(=S)NCCCC[C@H](NC(=O)OCc1ccccc1)C(=O)N[C@@H](Cc1c[nH]c2ccccc12)C(=O)NC(C)C | inactive |

Target: T5, NAD-dependent protein deacetylase sirtuin-2 (Homo sapiens)
Assay: Inhibition of human C-terminal His-tagged SIRT2 (50 to 356 residues) expressed in Escherichia coli using Ac-Gln-Pro-Lys-Lys(pro)-AMC (oxo-11) as substrate at 100 uM by fluorescence assay relative to control
Details: not given

| Structure (SMILES) | inhibition [%] |
| --- | --- |
| CC(C)NC(=O)[C@H](Cc1c[nH]c2ccccc12)NC(=O)[C@H](CCCCNC(=O)C(F)F)NC(=O)OCc1ccccc1 | 17 |

— ChEMBL document CHEMBL4725432, “Dethioacylation by Sirtuins 1-3: Considerations for Drug Design Using Mechanism-Based Sirtuin Inhibition” (ACS Med Chem Lett, 2020)
